Bioassay records as filed in PubChem.
Only some compounds are listed: those with a hit (about 1.9% of all), similar ones and a draw of the others.
CHRM5 PAM = CHRM5 positive allosteric modulation | AID 624038 | 360,000 tested, 0.3% active | P08912 | CHO-K1 hM5, Fluo-8 calcium, ACh EC20 PAM; 0% = ACh EC20, 100% = ACh EC100 | activation, % at 3 µM;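 active means activation above the run cutoff, the mean activation of all test compounds plus 3 SD, cut at about 18% in these data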
Target sequence (P08912 whole entry, looked up): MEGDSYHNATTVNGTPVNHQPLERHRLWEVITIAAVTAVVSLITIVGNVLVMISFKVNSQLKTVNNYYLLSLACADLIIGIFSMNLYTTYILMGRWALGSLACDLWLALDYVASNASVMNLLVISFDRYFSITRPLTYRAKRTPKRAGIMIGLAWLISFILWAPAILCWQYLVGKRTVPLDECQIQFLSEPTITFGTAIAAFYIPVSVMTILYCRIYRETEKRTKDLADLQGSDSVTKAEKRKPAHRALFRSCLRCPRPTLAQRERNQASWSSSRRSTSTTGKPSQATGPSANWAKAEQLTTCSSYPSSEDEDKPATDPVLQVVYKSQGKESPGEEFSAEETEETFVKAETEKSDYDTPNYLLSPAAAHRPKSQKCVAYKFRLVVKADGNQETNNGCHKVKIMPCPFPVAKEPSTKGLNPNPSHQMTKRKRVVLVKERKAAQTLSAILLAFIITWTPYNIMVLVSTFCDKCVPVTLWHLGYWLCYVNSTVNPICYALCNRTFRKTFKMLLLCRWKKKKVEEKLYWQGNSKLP
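Assay system: CHO-K1 hM5 cells / Incubation: Fluo-8 loading 80 min at 37 °C plus 30 min room temperature / Technique: Fluo-8 calcium dye fluorescence, kinetic read / Repeats: single replicate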
M4 ag = agonists of human muscarinic M4 receptor (CHRM4) | AID 624127 | CHO-K1 hM4/Gqi5, Fluo-8 calcium fluorescence; vehicle 0%, full acetylcholine response 100% | activation, % at 3 µM | P08173 | 360,000 tested, 0.14% active;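 active means activation above the run mean over all test wells plus 3 SD, cut at about 32% in these data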;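 further: peak over basal fluorescence ratio per well then scaled between controls; 0% = DMSO wells and 100% = acetylcholine at EC100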
CHRM4 antagonist = CHRM4 antagonism in calcium assay. P08173. CHO-hM4 cells, ACh EC80, Fluo-8 calcium fluorescence. inhibition, % at 3 µM. 360,000 tested, 0.73% active. AID 624125;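 active means inhibition above its plate's cutoff, the mean inhibition of sample wells plus 3 SD, cut at about 27% in these data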;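 further: 0% = acetylcholine EC80 with DMSO and 100% = DMSO without agonist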
CHRM5 antagonist = blocks acetylcholine activation of human M5 receptor; CHO-hM5 cells, Fluo-8 calcium fluorescence, ACh EC80; inhibition, % at 3 µM; 360,000 tested, 0.59% active; AID 624040;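 active means inhibition above a per-plate cutoff, the mean of that plate's test compounds plus 3 SD, cut at about 27% in these data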;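 further: 0% = acetylcholine EC80 with DMSO and 100% = DMSO without agonist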
M4 PAM = positive allosteric modulators of human muscarinic M4 receptor | P08173 | CHO-K1 hM4/Gqi5, Fluo-8 calcium fluorescence, ACh EC20; 0% = ACh EC20, 100% = maximal ACh | activation, % at 3 µM | 360,000 tested, 0.4% active;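 active means activation above its plate's cutoff, the mean activation of sample wells plus 3 SD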
CHRM5 agonist = agonists of human muscarinic M5 receptor (CHRM5); CHO-K1 hM5 cells, Fluo-8 calcium fluorescence; 0% DMSO wells, 100% maximal acetylcholine response; 360,000 tested, 0.19% active; AID 624037; activation, % at 3 µM; P08912;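 active means activation above the run's mean over test compounds plus 3 SD, cut at about 23% in these data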;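 further: signal is peak over basal fluorescence ratio across the kinetic read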
* = called active by the depositor.

CCN(Cc1ccccc1)Cc1ccc(OCc2ccccc2)cc1 was read as CHRM5 PAM -16, M4 ag -2, CHRM4 antagonist 27*, CHRM5 antagonist 14, M4 PAM -13 and CHRM5 agonist -16.
For CC(C)n1c(=O)c2ccccc2n1Cc1cn(-c2ccccc2)nn1 the results were CHRM5 PAM -1, M4 ag 1, CHRM4 antagonist -12, CHRM5 antagonist -2, M4 PAM -1 and CHRM5 agonist -2.
For Cc1cccc(C(=O)Nc2ccc(C(=O)c3ccncc3)cc2)c1 the results were CHRM5 PAM -4, M4 ag 17, CHRM4 antagonist -9, CHRM5 antagonist 2, M4 PAM -7 and CHRM5 agonist 3.
For O=C1C=CC(=O)N1c1ccccc1N1C(=O)C=CC1=O the results were CHRM5 PAM -2, M4 ag 3, CHRM4 antagonist -1, CHRM5 antagonist 0, M4 PAM 4 and CHRM5 agonist 5.
Screening Cc1cc(C(=O)N2CCN(c3ccc([N+](=O)[O-])cc3)CC2)co1 returned CHRM5 PAM -7, M4 ag 17, CHRM4 antagonist 33*, CHRM5 antagonist 1, M4 PAM 41* and CHRM5 agonist 2.
Screening O=C(CC(c1ccccc1O)N1CCCCC1)N1CCCCC1 (stereo unspecified) returned CHRM5 PAM -17, M4 ag 2, CHRM4 antagonist 78*, CHRM5 antagonist 8, M4 PAM -29 and CHRM5 agonist -7.
COC(=O)[C@@H](CC(C)C)NS(=O)(=O)N(Cc1ccccc1)[C@@H](CC(C)C)C(=O)OC was read as CHRM5 PAM -27, M4 ag 11, CHRM4 antagonist 11, CHRM5 antagonist 14, M4 PAM -10 and CHRM5 agonist -3.
Screening O=C(Cc1ccc(NC(=O)C2CCCN(C(=O)C3CCCCC3)C2)cc1)Nc1cccc(C(=O)N2CCCC2)c1 (stereo unspecified) returned CHRM5 PAM -5, M4 ag -2, CHRM4 antagonist -1, CHRM5 antagonist 8, M4 PAM 17* and CHRM5 agonist 1.
`COCCNC(=O)C1(C)CCN(C(=O)c2ccc(C(F)(F)F)nc2C)C1` (stereo unspecified) gave CHRM5 PAM 2, M4 ag 1, CHRM4 antagonist -10, CHRM5 antagonist 0, M4 PAM 12 and CHRM5 agonist 1.
For OC(c1ccc(F)cc1)c1nc(-c2cc3ccccc3o2)cs1 (stereo unspecified) the results were CHRM5 PAM -15, M4 ag 61*, CHRM4 antagonist 20, CHRM5 antagonist 7, M4 PAM -10 and CHRM5 agonist 15.
`CC(=O)Nc1nc(C)c(-c2nc3ccc([N+](=O)[O-])cc3[nH]2)s1` gave CHRM5 PAM 1, M4 ag 1, CHRM4 antagonist 5, CHRM5 antagonist 4, M4 PAM 6 and CHRM5 agonist -2.
`O=c1c2c(nc3nc(CCc4ccccc4)[nH]n13)CCC2` gave CHRM5 PAM 22*, M4 ag -1, CHRM4 antagonist -12, CHRM5 antagonist -6, M4 PAM 7 and CHRM5 agonist -4.
`C(=C\c1ccccc1)/CN1CCN(C(c2cc3ccccc3o2)c2nnnn2-c2ccc3c(c2)OCCO3)CC1` (stereo unspecified) gave CHRM5 PAM -23, M4 ag 1, CHRM4 antagonist 13, CHRM5 antagonist 42*, M4 PAM -10 and CHRM5 agonist -4.
For COc1cccc(NC(=O)Cn2nnc(C(=O)NCc3ccc4c(c3)OCO4)c2N)c1 the results were CHRM5 PAM 22*, M4 ag 4, CHRM4 antagonist -4, CHRM5 antagonist -19, M4 PAM 3 and CHRM5 agonist 0.
Screening Cc1ccc2c(CC(=O)Nc3ccc(F)c(S(=O)(=O)N4CCOCC4)c3)coc2c1 returned CHRM5 PAM -1, M4 ag 11, CHRM4 antagonist -5, CHRM5 antagonist 1, M4 PAM 2 and CHRM5 agonist 3.
Screening CCCCCn1c(CNC(=O)CC)nc2ccccc21 returned CHRM5 PAM -10, M4 ag 1, CHRM4 antagonist 3, CHRM5 antagonist -2, M4 PAM 1 and CHRM5 agonist 43*.
`CC1(C(=O)NNC(=O)c2cccc([N+](=O)[O-])c2)CC1Br` (stereo unspecified) gave CHRM5 PAM -2, M4 ag 1, CHRM4 antagonist -16, CHRM5 antagonist -6, M4 PAM 16* and CHRM5 agonist 0.
For COc1cc(NC(=O)CSc2nc3[nH]ncc3c(=O)n2-c2ccccc2)cc(OC)c1OC the results were CHRM5 PAM 3, M4 ag 0, CHRM4 antagonist -5, CHRM5 antagonist 4, M4 PAM 3 and CHRM5 agonist 4.
Screening Cc1sc2nc(CN3CCOCC3)nc(N3CCOCC3)c2c1C returned CHRM5 PAM -3, M4 ag 0, CHRM4 antagonist 3, CHRM5 antagonist -3, M4 PAM 8 and CHRM5 agonist -2.
`CN(CC(=O)Nc1c(Cl)cccc1Cl)CC(=O)N1CCc2ccccc21` gave CHRM5 PAM -7, M4 ag 8, CHRM4 antagonist 1, CHRM5 antagonist 8, M4 PAM -3 and CHRM5 agonist 3.
COc1ccc(NC(=O)/C(Cl)=C(/Cl)S(=O)Cc2ccccc2)cn1 (stereo unspecified) was read as CHRM5 PAM 16, M4 ag 5, CHRM4 antagonist 36*, CHRM5 antagonist 42*, M4 PAM 4 and CHRM5 agonist 15.
For COc1cccc(C(C(=O)NC2CCCC2)N(C(=O)c2ccco2)c2ccc(NC(C)=O)cc2)c1OC (stereo unspecified) the results were CHRM5 PAM -1, M4 ag 2, CHRM4 antagonist -9, CHRM5 antagonist 12, M4 PAM 21* and CHRM5 agonist -4.
Screening COc1ccccc1Cn1c(=O)[nH]c2cccnc21 returned CHRM5 PAM 41*, M4 ag 2, CHRM4 antagonist -4, CHRM5 antagonist 6, M4 PAM -1 and CHRM5 agonist -5.
Screening COc1cc(C#Cc2c(-c3cncn3C)n(C)c3ccc(-c4ccc(CN5CCOCC5)cc4)cc23)cc(OC)c1 returned CHRM5 PAM -5, M4 ag 5, CHRM4 antagonist 30*, CHRM5 antagonist 7, M4 PAM -10 and CHRM5 agonist -2.
